In the library only some 2% were active in any assay of this set; here they are far more common.
HCV NS3 hel inh = inhibitors of HCV NS3 helicase, primary screen, biochemical, Cy5 molecular beacon fluorescence; NS3 helicase DNA unwinding; inhibition, % at 10.9 µM; actives 0.56% (n = 290,000); AID 1800, 2009;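 active means inhibition above the mean of all tested compounds plus 3 SD, set per campaign, cut at about 35% in these data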
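assay system = NS3 helicase fragment of HCV | buffer or medium = MOPS pH 6.5, MgCl2, DTT, Tween20, BSA | timing = 60 min unwinding reaction at 25 °C after ATP addition | signal = Cy5 beacon fluorescence read at start and 1 h | read-out basis = % inhibition of unwinding | control set = low DMSO, high thioflavine S at 110 µM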
PABP FP inh = PABP poly(A) RNA binding inhibitors, primary screen, biochemical, fluorescence polarization, uHTS; actives 1% (n = 290,000); inhibition, % at 35 µM;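 further: calls also rest on retests at 20 µM and on dose response follow-up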
Target sequence (P11940 whole entry, looked up): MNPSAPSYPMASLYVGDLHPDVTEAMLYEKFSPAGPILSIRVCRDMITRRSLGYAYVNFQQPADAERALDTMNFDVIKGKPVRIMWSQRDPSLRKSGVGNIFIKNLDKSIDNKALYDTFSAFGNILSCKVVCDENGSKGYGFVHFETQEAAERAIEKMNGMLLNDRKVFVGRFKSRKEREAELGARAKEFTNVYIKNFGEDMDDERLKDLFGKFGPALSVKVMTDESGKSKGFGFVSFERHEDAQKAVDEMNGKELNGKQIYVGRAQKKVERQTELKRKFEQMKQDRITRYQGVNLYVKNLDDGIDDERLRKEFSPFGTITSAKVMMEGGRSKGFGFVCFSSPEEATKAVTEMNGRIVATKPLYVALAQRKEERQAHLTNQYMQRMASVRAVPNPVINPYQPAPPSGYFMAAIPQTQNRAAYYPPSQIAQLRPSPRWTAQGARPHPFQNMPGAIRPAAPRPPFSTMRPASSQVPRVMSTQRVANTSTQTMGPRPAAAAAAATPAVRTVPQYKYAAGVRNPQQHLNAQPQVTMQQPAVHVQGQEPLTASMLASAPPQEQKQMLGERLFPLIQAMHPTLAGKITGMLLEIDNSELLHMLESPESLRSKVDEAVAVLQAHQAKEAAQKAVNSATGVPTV
core dimer inh = inhibitors of HCV core protein dimerization, primary screen, biochemical, TR-FRET, high-throughput. TR-FRET GST/Flag-core106 dimerization, 1536-well. inhibition, % at 5 µM. actives 0.33% (n = 300,000). AID 1899, 2009;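 active means inhibition above the mean of all tested compounds plus 3 SD, set per screening campaign, cut at about 45% in these data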
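Assay system – GST-tagged and Flag-tagged HCV core protein residues 1-106 · Quantity – core106 proteins, GST 13.5 nM and Flag 17 nM · Benchmarks – unlabelled core106 and no-GST-core106 wells · Read-out basis – percent inhibition of core106 dimerization signal · Detection – time-resolved FRET, ex 340 nm, em 617 and 671 nm · Schedule – 4 h at 22.5 °C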
eIF4H inh = human eIF4H binding inhibitors, primary screen, translation initiation inhibitor project, biochemical, uHTS, fluorescence polarization; Eukaryotic translation initiation factor 4H (Homo sapiens), Q15056; eIF4H fluorescence polarization binding assay; inhibition, % at 35 µM; actives 0.94% (n = 290,000);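 further: calls also rest on retests at 20 µM and on dose response follow-up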
DNA FID counter = compounds displacing fluorescent DNA intercalator, primary screen, artefact control for HCV NS3 helicase inhibitor project, biochemical, FID fluorescence | DNA fluorescent intercalator displacement | inhibition, % at 7.9 µM | AID 1845, 2009 | actives 0.17% (n = 290,000); in the data active means inhibition above about 37%;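 further: higher means more ethidium bromide displaced from hairpin DNA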
PABP1 MLLE inh = inhibitors of PABP1 MLLE–PAM2 peptide binding, primary screen, biochemical, fluorescence polarization, FITC-PAM2, GST-MLLE. actives 0.36% (n = 360,000). Polyadenylate-binding protein 1 (Homo sapiens), P11940. inhibition, % at 20 µM. AID 588489, 2011; in the data active means inhibition above about 35%, passing the limit was not always enough
Large screens that a line does not name were inactive. Unless noted, how the calls were made is not given here.

COc1ccc(-c2csc3nc(-c4ccc(C)cc4)oc(=O)c23)cc1OC	core dimer inh 50
Cc1ccccc1SCC(=O)NC1CCOC1=O (stereo unspecified)	PABP1 MLLE inh 40
Cc1cc(Br)ccc1OCCNCc1ccccc1	DNA FID counter 37.5
CN(Cc1ccccc1)C(=O)c1csc([C@H]2C[C@H](O)[C@@H](CO)O2)n1	none (no result: HCV NS3 hel inh, PABP FP inh, core dimer inh, eIF4H inh, DNA FID counter)
CC(=O)c1c(C)[nH]c(C(=O)OCC(=O)Nc2ccc([N+](=O)[O-])cc2Cl)c1C	PABP FP inh 62.0
O=C(O)COc1ccc2c(c1)O/C(=C\c1ccco1)C2=O	PABP FP inh 54.3, eIF4H inh 76.6
O=C(NC(=S)Nc1ccc(-c2ccccc2)cc1)c1ccccc1	none (no result: HCV NS3 hel inh, PABP FP inh, core dimer inh, eIF4H inh, DNA FID counter)
O=C1NC(=O)C(Cc2ccc(Cl)cc2)(c2ccccc2)N1 (stereo unspecified)	none (no result: HCV NS3 hel inh, PABP FP inh, core dimer inh, eIF4H inh, DNA FID counter)
O=C(/C=C/c1ccco1)N1CCN(c2ncccn2)CC1	PABP1 MLLE inh 68
CCc1nnc(NC(=O)CSc2sc3c(O)cc(=O)[nH]c3c2C#N)s1	PABP FP inh 76, eIF4H inh 90
COc1ccccc1-c1nnc(SCC(=O)Nc2cccnc2Cl)n1C	none (no result: HCV NS3 hel inh, PABP FP inh, core dimer inh, eIF4H inh, DNA FID counter)
O=C(Nc1ccc(S(=O)(=O)Nc2nccs2)cc1)c1nn(-c2ccccc2)ccc1=O	core dimer inh 63, eIF4H inh 77
Cc1cccc(C)c1NC(=O)C1(C)CCC(=O)N1C1CC1 (stereo unspecified)	none (no result: HCV NS3 hel inh, PABP FP inh, core dimer inh, eIF4H inh, DNA FID counter)
CCc1nc2ccc(C(=O)N(C)Cc3ccco3)cn2c1N(C)CCCc1ccccc1	none (no result: HCV NS3 hel inh, PABP FP inh, core dimer inh, eIF4H inh, DNA FID counter)
CCC(CC)Nc1ccc(C(CC(N)=O)NC(=O)Cc2cccc3ccccc23)cc1[N+](=O)[O-] (stereo unspecified)	PABP FP inh 38
O=C(CSC1=NCCS1)Nc1nc2ccccc2s1	PABP1 MLLE inh 42
Oc1ccc2ccccc2c1C1Nc2cccc3cccc(c23)N1	PABP FP inh 50, eIF4H inh 77
CCCCCCn1c(CN2CCN(CCO)CC2)nc2c1c(=O)n(C)c(=O)n2C	PABP FP inh active
CC(=O)c1ccc(S(=O)(=O)N2Cc3ccccc3CC2C(=O)O)cc1 (stereo unspecified)	PABP FP inh 56.8, eIF4H inh 98.6
COc1ccc(-c2cc3c(=O)n(CC(=O)NCCCN4CCC(N5CCCCC5)CC4)ncn3n2)cc1	DNA FID counter 40
O=C(O)c1cccc(NC(=O)c2ccc(CN3C(=O)c4ccccc4C3=O)cc2)c1	none
O=C(Nc1ccccc1)C1Cc2ccccc2CN1C(=O)c1ccco1 (stereo unspecified)	core dimer inh 59
O=C(O)c1cc(O)c2c(c1)[C@H]([C@H]1c3cc(C(=O)O)cc(O)c3C(=O)c3c(O[C@@H]4O[C@H](CO)[C@@H](O)[C@H](O)[C@H]4O)cccc31)c1cccc(OC3O[C@H](CO)[C@@H](O)[C@H](O)[C@H]3O)c1C2=O (stereo partly specified)	PABP1 MLLE inh 51.9 (no result: HCV NS3 hel inh, PABP FP inh, eIF4H inh, DNA FID counter)
CCCCCC(=O)Nc1cccc(C2=NOC3(C2)C[C@H](C(N)=O)N(C(=O)CC#N)C3)c1 (stereo partly specified)	PABP FP inh 67 (no result: HCV NS3 hel inh, core dimer inh, DNA FID counter, PABP1 MLLE inh)
O=C(c1cccnc1)N(Cc1ccccc1)C(c1ccccc1)c1nc2ccccc2[nH]1 (stereo unspecified)	none (no result: HCV NS3 hel inh, PABP FP inh, core dimer inh, eIF4H inh, DNA FID counter)
Cc1c(Cl)cccc1N1C(=O)CC(NNC(=O)c2ccc3c(c2)OCO3)C1=O (stereo unspecified)	none (no result: HCV NS3 hel inh, PABP FP inh, core dimer inh, eIF4H inh, DNA FID counter)
NS(=O)(=O)c1ccc(-c2ccc(/C=C3\C(=O)Nc4ccccc43)o2)cc1	none (no result: PABP1 MLLE inh)
Nc1cccnc1Sc1cccc(Cl)c1	PABP1 MLLE inh 38
COC(=O)CSc1ncnc2c1sc1nc(N3CCOCC3)c3c(c12)CCCC3	none
Cc1ccc(C)c(N2C(=N)S/C(=C\c3ccc(-c4ccccc4C(=O)O)o3)C2=O)c1	none
CS(=O)(=O)Nc1ccccc1C(=O)OCC(=O)N1CCC(c2ccccc2)=N1	none (no result: HCV NS3 hel inh, PABP FP inh, core dimer inh, eIF4H inh, DNA FID counter)
CCCCNC(=O)Oc1c(Br)cc2sc(=O)oc2c1Br	PABP FP inh 103, eIF4H inh 96 (no result: PABP1 MLLE inh)
CCOC(=O)C1=NN(C(=O)c2ccc(OC)cc2)C(O)(c2ccc(Cl)cc2)C1 (stereo unspecified)	none
Cc1cccc(N2CCN(C(=O)[C@H](C)N3C(=O)C4CC=CCC4C3=O)CC2)c1C (stereo partly specified)	none (no result: HCV NS3 hel inh, PABP FP inh, core dimer inh, eIF4H inh, DNA FID counter)
O=C(Nc1cccc2cccc(NC(=O)c3ccco3)c12)c1ccco1	core dimer inh 48
Cc1ccc(C)c2c1c1ccccc1n2C	none
CC[C@H](C)/C=C(C)/C=C/c1cc2c(cn1)C(=O)[C@@](C)(OC(C)=O)C(O)=C2Cl	none (no result: HCV NS3 hel inh, PABP FP inh, core dimer inh, eIF4H inh, DNA FID counter)

From PubChem BioAssay
